According to ChEMBL document CHEMBL2040806, “Synthesis and biological evaluation of analogs of the marine alkaloids granulatimide and isogranulatimide” (Eur J Med Chem, 2012):

system: not listed separately; assay: Cytotoxicity against human OE21 cells after 72 hrs by MTT assay; assay type: functional, cell-based; details: OE21, 72 h

First: COc1ccc2[nH]c(-c3ccc[nH]3)cc2c1
Second: COc1ccc2[nH]c(-n3cccn3)cc2c1
The IC50 of the first is lower: 33 µM for the first, greater than 100 µM for the second. The first is the more potent here.

Compared with `Cc1ccc2[nH]c3c(c4c(c5ccnn53)C(=O)NC4=O)c2c1`, `COc1ccc2[nH]c(-n3cccn3)c(C3=C(Br)C(=O)NC3=O)c2c1` is 6-fold higher in IC50: 5 µM for the first, 30 µM for the second. The first is the more potent here.

`c1ccc2[nH]c(-n3cccn3)cc2c1` and `COc1ccc2[nH]c3c(c4c(n5cccc35)C(=O)N(C)C4=O)c2c1` cannot be ordered by IC50: greater than 100 µM for the first, greater than 100 µM for the second.

system: HCT-116; assay: Cell cycle arrest in p53 double-mutant human HCT116 cells assessed as mitotic index after 24 hrs by flow cytometric analysis; assay type: functional; parameters: concentration or dose not given beside the values; details: not given
Method in brief: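 HCT116 p53-/- cells pretreated with etoposide for 1 h, then released into drug-free medium with or without inhibitor for 23 h; nocodazole added to trap cells exiting G2/M. Mitotic cells scored by phospho-histone H3 labeling and DNA content (propidium iodide) by flow cytometry.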

In order of falling Activity:
1. Cc1ccc2[nH]c3c(c4c(c5ccnn53)C(=O)NC4=O)c2c1  13.9%
2. COc1ccc2[nH]c(-c3ccc[nH]3)cc2c1  8.3%

system: MCF7; assay: Cytotoxicity against human MCF7 cells after 72 hrs by MTT assay; assay type: functional, cell-based; details: MCF7, 72 h

First: COc1ccc2[nH]c(-c3ccc[nH]3)cc2c1
Second: COc1ccc2[nH]c(-n3cccn3)cc2c1
The IC50 of the first is lower: 84 µM for the first, greater than 100 µM for the second. The first is the more potent here.

`Cc1ccc2[nH]c3c(c4c(c5ccnn53)C(=O)NC4=O)c2c1` and `COc1ccc2[nH]c(-n3cccn3)c(C3=C(Br)C(=O)NC3=O)c2c1` are within 1.5-fold of each other in IC50: 9 µM for the first, 11 µM for the second.

First: c1ccc2[nH]c(-n3cccn3)cc2c1
Second: COc1ccc2[nH]c3c(c4c(n5cccc35)C(=O)N(C)C4=O)c2c1
The IC50 of the first is higher: greater than 100 µM for the first, 36 µM for the second.

molecular target: Glycogen synthase kinase-3 (Sus scrofa, UniProt B2LUN4+I6LNT8); assay: Inhibition of porcine brain GSK3alpha/beta using GS1 as substrate; details: not given

`Cc1ccc2[nH]c3c(c4c(c5ccnn53)C(=O)NC4=O)c2c1` gave an IC50 of 0.045 µM.

system: PC-3; assay: Cytotoxicity against human PC3 cells after 72 hrs by MTT assay; assay type: functional, cell-based; details: PC-3, 72 h

Going from `COc1ccc2[nH]c(-c3ccc[nH]3)cc2c1` to `COc1ccc2[nH]c(-n3cccn3)cc2c1`, the IC50 rises from 26 µM to greater than 100 µM. The first is the more potent here.

Compared with `Cc1ccc2[nH]c3c(c4c(c5ccnn53)C(=O)NC4=O)c2c1`, `COc1ccc2[nH]c(-n3cccn3)c(C3=C(Br)C(=O)NC3=O)c2c1` is 2.9-fold lower in IC50: 75 µM for the first, 26 µM for the second. The second is the more potent here.

Compared with `c1ccc2[nH]c(-n3cccn3)cc2c1`, `COc1ccc2[nH]c3c(c4c(n5cccc35)C(=O)N(C)C4=O)c2c1` is lower in IC50: greater than 100 µM for the first, 64 µM for the second. The second is the more potent here.

molecular target: Dual specificity tyrosine-phosphorylation-regulated kinase 1A (Rattus norvegicus, UniProt Q63470); assay: Inhibition of GST-fused rat recombinant DYRK1A expressed in Escherichia coli using Woodtide as substrate and [gamma-33P] after 30 mins by scintillation counting; details: not given

With `Cc1ccc2[nH]c3c(c4c(c5ccnn53)C(=O)NC4=O)c2c1` the IC50 was greater than 10 µM.

system: not listed separately; assay: Inhibition of porcine brain CK1delta/epsilon using CKS peptide as substrate; parameters: species or system Sus scrofa; details: not given

`Cc1ccc2[nH]c3c(c4c(c5ccnn53)C(=O)NC4=O)c2c1` showed an IC50 of 7.1 µM.

system: not listed separately; assay: Cytotoxicity against human Hs683 cells after 72 hrs by MTT assay; assay type: functional, cell-based; details: Hs 683, 72 h

`COc1ccc2[nH]c(-c3ccc[nH]3)cc2c1` and `COc1ccc2[nH]c(-n3cccn3)cc2c1` are within 1.5-fold of each other in IC50: 50 µM for the first, 69 µM for the second.

Compared with `Cc1ccc2[nH]c3c(c4c(c5ccnn53)C(=O)NC4=O)c2c1`, `COc1ccc2[nH]c(-n3cccn3)c(C3=C(Br)C(=O)NC3=O)c2c1` is 2.1-fold lower in IC50: 64 µM for the first, 30 µM for the second. The second is the more potent here.

Compared with `c1ccc2[nH]c(-n3cccn3)cc2c1`, `COc1ccc2[nH]c3c(c4c(n5cccc35)C(=O)N(C)C4=O)c2c1` is lower in IC50: greater than 100 µM for the first, 72 µM for the second.

system: B16-F10; assay: Cytotoxicity against mouse B16F10 cells after 72 hrs by MTT assay; assay type: functional, cell-based; details: B16-F10, 72 h

Compared with `COc1ccc2[nH]c(-c3ccc[nH]3)cc2c1`, `COc1ccc2[nH]c(-n3cccn3)cc2c1` is higher in IC50: 61 µM for the first, greater than 100 µM for the second.

Compared with `Cc1ccc2[nH]c3c(c4c(c5ccnn53)C(=O)NC4=O)c2c1`, `COc1ccc2[nH]c(-n3cccn3)c(C3=C(Br)C(=O)NC3=O)c2c1` is 4.6-fold lower in IC50: 37 µM for the first, 8 µM for the second. The second is the more potent here.

Going from `c1ccc2[nH]c(-n3cccn3)cc2c1` to `COc1ccc2[nH]c3c(c4c(n5cccc35)C(=O)N(C)C4=O)c2c1`, the IC50 falls from greater than 100 µM to 27 µM.

system: A549; assay: Cytotoxicity against human A549 cells after 72 hrs by MTT assay; assay type: functional, cell-based; details: A549, 72 h

First: COc1ccc2[nH]c(-c3ccc[nH]3)cc2c1
Second: COc1ccc2[nH]c(-n3cccn3)cc2c1
The IC50 of the first is lower: 55 µM for the first, greater than 100 µM for the second.

Compared with `Cc1ccc2[nH]c3c(c4c(c5ccnn53)C(=O)NC4=O)c2c1`, `COc1ccc2[nH]c(-n3cccn3)c(C3=C(Br)C(=O)NC3=O)c2c1` is 3.6-fold higher in IC50: 8 µM for the first, 29 µM for the second. The first is the more potent here.

Compared with `c1ccc2[nH]c(-n3cccn3)cc2c1`, `COc1ccc2[nH]c3c(c4c(n5cccc35)C(=O)N(C)C4=O)c2c1` is lower in IC50: greater than 100 µM for the first, 36 µM for the second.

system: LoVo; assay: Cytotoxicity against human LoVo cells after 72 hrs by MTT assay; assay type: functional, cell-based; details: not given

In order of falling IC50:
1. c1ccc2[nH]c(-n3cccn3)cc2c1  86 µM
2. COc1ccc2[nH]c(-n3cccn3)cc2c1  70 µM
3. COc1ccc2[nH]c3c(c4c(n5cccc35)C(=O)N(C)C4=O)c2c1  40 µM
4. COc1ccc2[nH]c(-c3ccc[nH]3)cc2c1  26 µM
5. COc1ccc2[nH]c(-n3cccn3)c(C3=C(Br)C(=O)NC3=O)c2c1  26 µM
6. Cc1ccc2[nH]c3c(c4c(c5ccnn53)C(=O)NC4=O)c2c1  4 µM

molecular target: Dual specificity protein kinase CLK1 (Mus musculus, UniProt P22518); assay: Inhibition of GST-fused mouse recombinant CLK1 expressed in Escherichia coli using RS peptide as substrate; details: not given
Sequence (P22518 whole entry, the tested form may be a part): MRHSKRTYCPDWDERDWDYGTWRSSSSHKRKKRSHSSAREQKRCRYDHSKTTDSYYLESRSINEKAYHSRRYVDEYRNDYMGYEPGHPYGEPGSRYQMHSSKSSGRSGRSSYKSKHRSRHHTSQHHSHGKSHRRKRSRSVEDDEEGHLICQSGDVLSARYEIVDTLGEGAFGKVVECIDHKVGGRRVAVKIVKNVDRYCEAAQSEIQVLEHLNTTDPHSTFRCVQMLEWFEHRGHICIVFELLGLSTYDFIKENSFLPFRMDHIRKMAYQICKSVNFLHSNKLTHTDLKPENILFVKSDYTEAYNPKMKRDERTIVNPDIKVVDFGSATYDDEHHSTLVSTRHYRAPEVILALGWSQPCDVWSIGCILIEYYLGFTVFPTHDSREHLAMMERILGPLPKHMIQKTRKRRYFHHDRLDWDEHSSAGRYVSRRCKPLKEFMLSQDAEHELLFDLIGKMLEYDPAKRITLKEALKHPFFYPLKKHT
Method in brief: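 Blanks subtracted, activity as % of uninhibited maximum, DMSO dilution controls, IC50 from dose-response curves.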

In the case of `Cc1ccc2[nH]c3c(c4c(c5ccnn53)C(=O)NC4=O)c2c1`, the IC50 is reported as 3.5 µM.

molecular target: Cyclin-dependent kinase 5/CDK5 activator 1 (Homo sapiens, UniProt Q00535); assay: Inhibition of human recombinant CDK5/p25; assay type: protein-complex assay; details: not given
Sequence (Q00535 whole entry): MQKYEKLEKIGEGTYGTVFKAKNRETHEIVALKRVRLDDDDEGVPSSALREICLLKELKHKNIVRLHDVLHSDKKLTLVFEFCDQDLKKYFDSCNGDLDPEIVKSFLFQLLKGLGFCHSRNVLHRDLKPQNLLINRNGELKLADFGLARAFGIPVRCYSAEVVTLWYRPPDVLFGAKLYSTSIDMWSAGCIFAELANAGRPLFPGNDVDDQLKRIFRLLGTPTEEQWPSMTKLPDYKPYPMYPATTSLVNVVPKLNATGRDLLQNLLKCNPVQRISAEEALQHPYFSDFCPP
Sequence (Q15078 whole entry, further chain): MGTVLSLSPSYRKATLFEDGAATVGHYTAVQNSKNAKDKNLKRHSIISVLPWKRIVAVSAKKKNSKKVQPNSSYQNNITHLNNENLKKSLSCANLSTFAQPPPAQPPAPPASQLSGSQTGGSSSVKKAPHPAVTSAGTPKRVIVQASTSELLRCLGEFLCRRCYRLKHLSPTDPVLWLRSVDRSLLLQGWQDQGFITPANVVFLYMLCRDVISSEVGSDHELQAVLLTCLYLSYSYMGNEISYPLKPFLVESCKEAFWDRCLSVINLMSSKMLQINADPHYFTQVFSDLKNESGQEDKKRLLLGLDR
Method in brief: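 Human recombinant CDK5/p25 assayed in triplicate in buffer C with 1 mg/ml histone H1 at 30 °C, 15 µM ATP final. Activity as % of uninhibited control after blank subtraction; IC50 from dose-response curves.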

Compound `Cc1ccc2[nH]c3c(c4c(c5ccnn53)C(=O)NC4=O)c2c1` has an IC50 greater than 10 µM.

system: not listed separately; assay: Cytotoxicity against p53-mutant human U373 cells after 72 hrs by MTT assay; assay type: functional, cell-based, U-373MG ATCC; details: U373 MG

Compared with `COc1ccc2[nH]c(-c3ccc[nH]3)cc2c1`, `COc1ccc2[nH]c(-n3cccn3)cc2c1` is higher in IC50: 43 µM for the first, greater than 100 µM for the second. The first is the more potent here.

First: Cc1ccc2[nH]c3c(c4c(c5ccnn53)C(=O)NC4=O)c2c1
Second: COc1ccc2[nH]c(-n3cccn3)c(C3=C(Br)C(=O)NC3=O)c2c1
The IC50 of the first is 2.1-fold higher: 57 µM for the first, 27 µM for the second.

Compared with `c1ccc2[nH]c(-n3cccn3)cc2c1`, `COc1ccc2[nH]c3c(c4c(n5cccc35)C(=O)N(C)C4=O)c2c1` is lower in IC50: greater than 100 µM for the first, 28 µM for the second. The second is the more potent here.
